Results gathered from unrelated publications.
Lines come from different studies, so protocols differ.
CTSS: Cathepsin S (CTSS, Homo sapiens, UniProt P25774)
MAOA: Amine oxidase [flavin-containing] A (MAOA, Homo sapiens, UniProt P21397)

CN(C)C(=O)COC(=O)Cc1ccc(OC(=O)c2ccc(NC(=N)N)cc2)cc1  inhibition (CTSS; enzyme activity, inhibitor; 10 µM): 3%
COc1cc(Nc2ncc(F)c(Nc3ccc4c(n3)NC(=O)C(C)(C)O4)n2)cc(OC)c1OC  inhibition (Homeodomain-interacting protein kinase 3 (HIPK3, Homo sapiens, UniProt Q9H422); binding, competition with immobilised ligand; 10 µM): 64%
Cn1cc(-c2cc(F)cc(N3CCn4c(cc5c4CCCC5)C3=O)c2CO)cc(Nc2ccc(N3CCN(C4COC4)CC3)cn2)c1=O  inhibition (Cyclin-dependent kinase 5, with p35 (CDK5, Homo sapiens, UniProt Q00535); enzyme activity, inhibitor; 0.1 µM): 6%
CCN(CC)CCCC[C@H](NC(=O)[C@H](CC(C)C)NC(=O)[C@H](C)NC(=O)[C@H](Cc1ccccc1)NC(=O)c1ccc(C(C)(C)C)cc1)C(=O)N[C@@H](CO)C(=O)OC  inhibition (Vasoactive intestinal polypeptide receptor 1 (VIPR1, Homo sapiens, UniProt P32241); ligand displacement, radioligand; 10 µM): -9%
Cc1ncc(C)n2nc(/C=C/c3nc(N4CCCC4)cc(N4CCOCC4)n3)nc12  inhibition (Angiotensin-converting enzyme 2 (ACE2, Homo sapiens, UniProt Q9BYF1); enzyme activity, inhibitor; 10 µM): 11%
N=C(N)c1ccc2cc(OC(=O)c3ccc(N=C(N)N)cc3)ccc2c1  inhibition (Ubiquitin carboxyl-terminal hydrolase 2 (USP2, Homo sapiens, UniProt O75604); enzyme activity, inhibitor; 10 µM): 0%
O=C(Nc1cccnn1)N1CCN([C@@H]2CCOc3cc(C(F)(F)F)ccc32)CC1  inhibition (Kappa-type opioid receptor (Oprk1, Rattus norvegicus, UniProt P34975); cell-free assay; 20 µM): 21%
C[C@@H]1CCCN1CCCCOc1ccc2occc(=O)c2c1  inhibition (MAOA; enzyme activity, inhibitor, fluorescence; 10 µM): 7%
c1ccc(C(NCCNC(c2ccccc2)c2ccccc2)c2ccccc2)cc1  inhibition (MAOA; cell-free assay, inhibitor; 10 µM): 11%
CC(C)C[C@H](NC(=O)[C@H]1O[C@@H]1C(=O)O)C(=O)NCCCCN=C(N)N  inhibition (CTSS; enzyme activity, inhibitor; 50 nM): 81%
CN(CCN1CCC(OC(=O)Nc2ccccc2-c2ccccc2)CC1)C(=O)c1ccc(CN2CCC(C(N)=O)CC2)cc1  inhibition (MAOA; enzyme activity, inhibitor; 1 µM): -2%
C#Cc1n[nH]c2c(-c3cn([C@@H](C)c4ccccn4)c(=O)[nH]c3=O)cc(F)cc12  inhibition (Focal adhesion kinase 1 (PTK2, Homo sapiens, UniProt Q05397); enzyme activity, inhibitor; 0.1 µM): 4.5%
CCOC(=O)c1ccc(OC(=O)CCCCCNC(=N)N)cc1  inhibition (Dipeptidyl peptidase 3 (DPP3, Homo sapiens, UniProt Q9NY33); enzyme activity, inhibitor; 10 µM): 4%
COCc1c(-c2cc3cc(C)cc(OC)c3s2)c2c(N)ncnn2c1CN1CCNC(=O)C1  inhibition (Thromboxane-A synthase (TBXAS1, Homo sapiens, UniProt P24557); enzyme activity, inhibitor; 10 µM): 86%
CN1CCN(CCCCOc2ccc3occc(=O)c3c2)CC1  inhibition (MAOA; enzyme activity, inhibitor, fluorescence; 10 µM): 5%
O=C(O)C(=O)Nc1sc2c(c1C(=O)O)CCNC2  inhibition (Tyrosine-protein phosphatase non-receptor type 1 (PTPN1, Homo sapiens, UniProt P18031); enzyme activity, inhibitor; 30 µM): ~50%
